Values after ≈ are worked out from the molar mass of the structure shown.
Experiments:
Mus musculus [1] = assay: Blood level after oral administration in mice (50 mg/kg) was determined (area under the concentration-time curve recorded at 0.5, 1, 2, and 4 hour after dosing); assay type: ADME, organism-based; parameters: dose 50 mg/kg, time < 4 hr, route oral; conditions: in vivo
Method in brief: (§1)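 Single oral dose of 50 mg/kg to mice. Blood taken from groups of six mice at 0.5, 1, 2 and 4 h after dosing. Serum levels measured by disk agar diffusion bioassay with Bacillus subtilis ATCC 6633 on Seed Agar, plates incubated 18 h at 37 °C, giving total activity in serum. AUC 0-4 h expressed as μg/mL […].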

Bacillus cereus = assay: Minimum inhibitory concentration (MIC) preventing growth of Bacillus cereus; assay type: functional
Bacillus subtilis = assay: Minimum inhibitory concentration (MIC) preventing growth of Bacillus subtilis; assay type: functional
Escherichia coli [2] = assay: Minimum inhibitory concentration (MIC)preventing growth of Escherichia coli; assay type: functional
Escherichia coli [3] = assay: Efficacy on systemic infections after oral administration in mice was determined against Escherichia coli HM-42; assay type: functional
Method in brief: (§2)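 Mouse protection test using 4 groups of 10 mice. Mice were infected intraperitoneally with a bacterial suspension slightly above LD100. A single oral dose was given immediately after infection, with four doses, one per group, chosen from in vitro activity. Survival was scored after one week, and ED50 (total mg/kg protecting 50% of mice) was interpolated from group survival rates.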

Klebsiella pneumoniae = assay: Minimum inhibitory concentration (MIC)preventing growth of Klebsiella pneumoniae; assay type: functional
Morganella morganii = assay: Minimum inhibitory concentration (MIC) preventing growth of Morganella morganii; assay type: functional
Pseudomonas aeruginosa [4] = assay: Efficacy on systemic infections after oral administration in mice was determined against Pseudomonas aeruginosa HS-116; assay type: functional; method in brief: as §2
Proteus vulgaris = assay: Minimum inhibitory concentration (MIC) preventing growth of Proteus vulgaris; assay type: functional
[5] = test system: Staphylococcus epidermidis; assay: Minimum inhibitory concentration (MIC) preventing growth of Staphylococcus epidermidis; assay type: functional
Staphylococcus aureus [6] = assay: Minimum inhibitory concentration (MIC) preventing growth of […]; assay type: functional
Staphylococcus aureus [7] = assay: Efficacy on systemic infections after oral administration in mice was determined against […] HS-93; assay type: functional; method in brief: as §2
Enterococcus faecalis = assay: Minimum inhibitory concentration (MIC) preventing growth of Streptococcus faecalis ATCC 10541; assay type: functional
Enterobacter cloacae = assay: Minimum inhibitory concentration (MIC)preventing growth of Enterobacter cloacae; assay type: functional
Pseudomonas aeruginosa [8] = assay: Minimum inhibitory concentration (MIC)preventing growth of Pseudomonas aeruginosa; assay type: functional
Mus musculus [9] = assay: Blood level after oral administration in mice (50 mg/kg) was determined by bioassay procedure and represent total activity present in the serum; assay type: ADME, organism-based; conditions: in vivo; method in brief: as §1

Compound | AUC (Mus musculus [1]) [µg·h/mL] | MIC (Bacillus cereus) [mg/L] | MIC (Bacillus subtilis) [mg/L] | MIC (Escherichia coli [2]) [mg/L] | ED50 (Escherichia coli [3]) [mg/kg] | MIC (Klebsiella pneumoniae) [mg/L] | MIC (Morganella morganii) [mg/L] | ED50 (Pseudomonas aeruginosa [4]) [mg/kg] | MIC (Proteus vulgaris) [mg/L] | MIC [5] [mg/L] | MIC (Staphylococcus aureus [6]) [mg/L] | ED50 (Staphylococcus aureus [7]) [mg/kg] | MIC (Enterococcus faecalis) [mg/L] | MIC (Enterobacter cloacae) [mg/L] | MIC (Pseudomonas aeruginosa [8]) [mg/L] | AUC (Mus musculus [9]) [µg·h/mL]
CNC1(C)CN(c2c(F)cc3c(=O)c(C(=O)O)cn(C4CC4)c3c2F)C1 | 15.8 | 0.5 (≈ 1.38 µM) | 0.12 (≈ 0.33 µM) | 0.12 (≈ 0.33 µM) | 1.4 | 0.12 (≈ 0.33 µM) | 0.12 (≈ 0.33 µM) | 27.2 | 1 (≈ 2.75 µM) | 0.5 (≈ 1.38 µM) | 0.5 (≈ 1.38 µM) | 15 | 1 (≈ 2.75 µM) | 0.12 (≈ 0.33 µM) | 2 (≈ 5.5 µM) | –
CCNC1CN(c2c(F)cc3c(=O)c(C(=O)O)cn(C4CC4)c3c2F)C1 | 38.2 | 0.25 (≈ 0.688 µM) | 0.06 (≈ 0.165 µM) | 0.06 (≈ 0.165 µM) | 1.1 | 0.06 (≈ 0.165 µM) | 0.06 (≈ 0.165 µM) | 89 | 0.25 (≈ 0.688 µM) | 0.25 (≈ 0.688 µM) | 0.25 (≈ 0.688 µM) | 16.6 | 1 (≈ 2.75 µM) | 0.06 (≈ 0.165 µM) | 2 (≈ 5.5 µM) | –
CNC1CN(c2c(F)cc3c(=O)c(C(=O)O)cn(C4CC4)c3c2F)C1 | 32.7 | 0.25 (≈ 0.716 µM) | 0.06 (≈ 0.172 µM) | 0.03 (≈ 0.0859 µM) | 1.5 | 0.03 (≈ 0.0859 µM) | 0.06 (≈ 0.172 µM) | 28.5 | 0.5 (≈ 1.43 µM) | 0.12 (≈ 0.344 µM) | 0.25 (≈ 0.716 µM) | 10.6 | 1 (≈ 2.86 µM) | 0.03 (≈ 0.0859 µM) | 0.5 (≈ 1.43 µM) | –
NC1CN(c2c(F)cc3c(=O)c(C(=O)O)cn(C4CC4)c3c2F)C1 | 23 | 0.12 (≈ 0.358 µM) | 0.03 (≈ 0.0895 µM) | 0.03 (≈ 0.0895 µM) | 2.4 | 0.03 (≈ 0.0895 µM) | 0.03 (≈ 0.0895 µM) | 141 | 0.12 (≈ 0.358 µM) | 0.12 (≈ 0.358 µM) | 0.12 (≈ 0.358 µM) | 16.2 | 0.25 (≈ 0.746 µM) | 0.06 (≈ 0.179 µM) | 0.5 (≈ 1.49 µM) | –
CNC1CN(c2c(F)cc3c(=O)c(C(=O)O)cn(-c4ccc(F)cc4F)c3c2Cl)C1 | – | 0.06 (≈ 0.137 µM) | 0.015 (≈ 0.0343 µM) | 0.015 (≈ 0.0343 µM) | 1.3 | 0.12 (≈ 0.274 µM) | 0.12 (≈ 0.274 µM) | 30 | 0.12 (≈ 0.274 µM) | 0.06 (≈ 0.137 µM) | 0.015 (≈ 0.0343 µM) | 1.3 | 0.12 (≈ 0.274 µM) | 0.12 (≈ 0.274 µM) | 0.25 (≈ 0.571 µM) | 15.3
CCNCC1CN(c2c(F)cc3c(=O)c(C(=O)O)cn(C4CC4)c3c2F)C1 | – | 0.5 (≈ 1.32 µM) | 0.06 (≈ 0.159 µM) | 0.25 (≈ 0.662 µM) | – | 0.06 (≈ 0.159 µM) | 0.25 (≈ 0.662 µM) | – | 1 (≈ 2.65 µM) | 0.25 (≈ 0.662 µM) | 0.5 (≈ 1.32 µM) | – | 0.5 (≈ 1.32 µM) | 0.25 (≈ 0.662 µM) | 4 (≈ 10.6 µM) | 14.1
NC1CN(c2cc3c(cc2F)c(=O)c(C(=O)O)cn3C2CC2)C1 | 3 | 0.12 (≈ 0.378 µM) | 0.03 (≈ 0.0945 µM) | 0.03 (≈ 0.0945 µM) | 3.6 | 0.03 (≈ 0.0945 µM) | 0.03 (≈ 0.0945 µM) | 82.2 | 0.12 (≈ 0.378 µM) | 0.12 (≈ 0.378 µM) | 0.25 (≈ 0.788 µM) | 44 | 0.5 (≈ 1.58 µM) | 0.03 (≈ 0.0945 µM) | 0.25 (≈ 0.788 µM) | –
CC1(N)CN(c2c(F)cc3c(=O)c(C(=O)O)cn(C4CC4)c3c2F)C1 | 20 | 0.12 (≈ 0.344 µM) | 0.03 (≈ 0.0859 µM) | 0.06 (≈ 0.172 µM) | 3.1 | 0.03 (≈ 0.0859 µM) | 0.12 (≈ 0.344 µM) | 65.7 | 0.25 (≈ 0.716 µM) | 0.12 (≈ 0.344 µM) | 0.12 (≈ 0.344 µM) | 13 | 0.5 (≈ 1.43 µM) | 0.06 (≈ 0.172 µM) | 0.5 (≈ 1.43 µM) | –
O=C(O)c1cn(C2CC2)c2cc(N3CCNCC3)c(F)cc2c1=O [CIPROFLOXACIN] | – | 0.25 (≈ 0.754 µM) | 0.06 (≈ 0.181 µM) | – | 3 | 0.03 (≈ 0.0905 µM) | 0.06 (≈ 0.181 µM) | 70.3 | 0.06 (≈ 0.181 µM) | 0.5 (≈ 1.51 µM) | 0.25 (≈ 0.754 µM) | 45.1 | 0.5 (≈ 1.51 µM) | – | 0.12 (≈ 0.362 µM) | 2.3
